Here are results for 1 molecule from ChEMBL document CHEMBL4823291, “Discovery of 5,6,7,8-tetrahydropyrido[3,4-d]pyrimidine derivatives as novel selective Axl inhibitors” (Bioorg Med Chem Lett, 2021).

Series [1] can be described thus: AUC (0 to 24 hrs) in CAnN.Cg-Foxnlnu/CrlCrlj mouse plasma at 100 mg/kg, po single dose measured up to 24 hrs by liquid chromatography tandem mass spectrometry. In kind it is ADME, organism-based. The arrangement: route oral, dose 100 mg/kg, time <=24.
The nature of series [2]: AUC (0 to 24 hrs) in CAnN.Cg-Foxnlnu/CrlCrlj mouse plasma at 50 mg/kg, po single dose measured up to 24 hrs by liquid chromatography tandem mass spectrometry. In kind it is ADME, organism-based. Also noted: route oral, dose 50 mg/kg, time <=24.
Series [3] deals with T1, Tyrosine-protein kinase Mer (Mus musculus, UniProt Q60805).
T1 sequence (Q60805 whole entry): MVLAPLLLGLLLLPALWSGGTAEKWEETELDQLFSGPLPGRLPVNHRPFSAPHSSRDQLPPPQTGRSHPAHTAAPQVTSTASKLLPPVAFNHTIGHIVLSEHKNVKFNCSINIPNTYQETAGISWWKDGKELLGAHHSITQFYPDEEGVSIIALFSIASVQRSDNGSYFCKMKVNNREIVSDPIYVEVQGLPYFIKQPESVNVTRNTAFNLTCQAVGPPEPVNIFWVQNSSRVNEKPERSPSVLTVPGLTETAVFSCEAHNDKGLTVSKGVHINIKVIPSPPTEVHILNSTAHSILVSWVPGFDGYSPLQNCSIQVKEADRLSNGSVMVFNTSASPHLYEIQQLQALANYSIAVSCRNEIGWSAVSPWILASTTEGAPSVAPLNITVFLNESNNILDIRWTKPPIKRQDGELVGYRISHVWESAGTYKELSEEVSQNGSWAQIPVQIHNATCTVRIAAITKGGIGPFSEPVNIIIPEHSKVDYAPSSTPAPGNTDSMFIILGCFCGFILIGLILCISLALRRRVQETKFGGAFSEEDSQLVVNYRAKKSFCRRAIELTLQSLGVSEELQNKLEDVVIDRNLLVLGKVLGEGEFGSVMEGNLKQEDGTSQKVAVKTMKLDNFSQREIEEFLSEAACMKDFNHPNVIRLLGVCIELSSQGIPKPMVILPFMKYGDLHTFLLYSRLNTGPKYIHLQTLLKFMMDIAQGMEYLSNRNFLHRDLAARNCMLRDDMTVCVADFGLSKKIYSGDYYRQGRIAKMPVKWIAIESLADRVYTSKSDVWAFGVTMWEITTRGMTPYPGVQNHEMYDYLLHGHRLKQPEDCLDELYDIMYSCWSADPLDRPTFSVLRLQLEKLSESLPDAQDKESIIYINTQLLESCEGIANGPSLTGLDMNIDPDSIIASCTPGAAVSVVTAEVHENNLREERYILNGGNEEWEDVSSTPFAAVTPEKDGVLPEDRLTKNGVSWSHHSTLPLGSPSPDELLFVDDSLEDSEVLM
Nature of the series: Inhibition of Mer in mouse BaF3 cells. The format is cell-based.

Series [4] deals with T2, Tyrosine-protein kinase receptor UFO (Homo sapiens, UniProt P30530).
T2 sequence (P30530 whole entry): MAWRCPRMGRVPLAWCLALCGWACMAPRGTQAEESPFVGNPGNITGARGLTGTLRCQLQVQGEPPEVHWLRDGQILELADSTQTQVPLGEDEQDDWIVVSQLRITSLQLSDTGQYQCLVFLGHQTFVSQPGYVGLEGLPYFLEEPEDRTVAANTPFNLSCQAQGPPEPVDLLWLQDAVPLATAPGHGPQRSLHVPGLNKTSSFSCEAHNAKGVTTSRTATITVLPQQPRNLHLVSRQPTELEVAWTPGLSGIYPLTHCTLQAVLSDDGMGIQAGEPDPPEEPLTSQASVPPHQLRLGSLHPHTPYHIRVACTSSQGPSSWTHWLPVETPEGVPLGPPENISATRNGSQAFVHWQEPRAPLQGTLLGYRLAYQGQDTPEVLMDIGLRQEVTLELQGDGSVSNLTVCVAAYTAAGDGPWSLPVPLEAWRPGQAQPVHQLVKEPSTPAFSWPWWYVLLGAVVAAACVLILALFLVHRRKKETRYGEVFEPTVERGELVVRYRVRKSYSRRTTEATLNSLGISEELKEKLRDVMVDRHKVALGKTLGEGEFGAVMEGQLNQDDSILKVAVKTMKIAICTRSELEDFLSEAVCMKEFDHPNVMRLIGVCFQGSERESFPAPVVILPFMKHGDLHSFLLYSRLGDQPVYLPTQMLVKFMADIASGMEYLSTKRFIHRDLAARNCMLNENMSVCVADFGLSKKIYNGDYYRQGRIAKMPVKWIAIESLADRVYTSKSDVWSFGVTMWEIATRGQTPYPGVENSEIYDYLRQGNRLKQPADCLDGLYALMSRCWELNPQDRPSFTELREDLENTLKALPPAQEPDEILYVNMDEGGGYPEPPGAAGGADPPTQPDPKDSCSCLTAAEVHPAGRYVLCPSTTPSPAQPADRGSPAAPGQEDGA
Nature of the series: Inhibition of Axl (unknown origin) by cell free assay.

Series [5] addresses T3, Tyrosine-protein kinase receptor UFO (Mus musculus, UniProt Q00993).
T3 sequence (Q00993 whole entry): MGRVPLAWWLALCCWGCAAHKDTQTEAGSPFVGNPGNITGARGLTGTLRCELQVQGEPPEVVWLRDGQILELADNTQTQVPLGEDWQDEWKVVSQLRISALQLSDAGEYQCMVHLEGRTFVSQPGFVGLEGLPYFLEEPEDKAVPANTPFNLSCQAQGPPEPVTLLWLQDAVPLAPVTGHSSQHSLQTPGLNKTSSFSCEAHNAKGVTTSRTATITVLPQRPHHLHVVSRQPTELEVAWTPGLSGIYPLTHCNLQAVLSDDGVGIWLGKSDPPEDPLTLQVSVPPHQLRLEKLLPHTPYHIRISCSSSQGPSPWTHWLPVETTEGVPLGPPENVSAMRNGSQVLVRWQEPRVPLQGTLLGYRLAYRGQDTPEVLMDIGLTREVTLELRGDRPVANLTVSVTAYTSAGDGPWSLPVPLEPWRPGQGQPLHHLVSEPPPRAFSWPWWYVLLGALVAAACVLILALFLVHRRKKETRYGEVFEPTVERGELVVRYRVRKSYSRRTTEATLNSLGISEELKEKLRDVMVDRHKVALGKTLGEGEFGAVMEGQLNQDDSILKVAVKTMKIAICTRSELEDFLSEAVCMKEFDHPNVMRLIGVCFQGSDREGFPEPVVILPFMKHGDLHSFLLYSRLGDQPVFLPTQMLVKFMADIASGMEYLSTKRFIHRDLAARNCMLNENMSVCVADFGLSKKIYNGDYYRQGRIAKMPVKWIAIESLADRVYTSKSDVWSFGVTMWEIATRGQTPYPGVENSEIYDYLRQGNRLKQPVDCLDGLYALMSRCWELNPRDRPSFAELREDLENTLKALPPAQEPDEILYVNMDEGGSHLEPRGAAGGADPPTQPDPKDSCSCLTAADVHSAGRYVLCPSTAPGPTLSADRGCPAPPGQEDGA
Nature of the series: Inhibition of Axl in mouse BaF3 cells. In kind it is cell-based.

Series [6] relates to CYP3A. Description: Time dependent inhibition of CYP3A in human liver microsomes assessed as enzyme remaining activity using cocktail of probe CYP as substrate at 50 uM. The format is ADME. To be noted: probe cocktail of CYP probe substrates, read-out: Activity. A digest of the protocol: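 Time-dependent CYP inhibition in human liver microsomes, with test compound at 50 µM and a cocktail of probe CYP substrates.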

Turning to `Cc1ccc(-n2c(=O)c(C(=O)Nc3ccc(Oc4ncnc5c4CCN(CC4CCN(C)CC4)C5)c(F)c3)cn(C3CCCC3)c2=O)nc1`, the AUC(0-t) in series [1] was 110000 ng·h/mL; in series [2], 56700 ng·h/mL. In addition, the figures for the concentration for half-maximal inhibition (IC50) in series [3], in series [4] and in series [5] were 180 nM, 5.2 nM and 28 nM, respectively. Besides, the activity at 50 µM in series [6] was found to be 51%.
